# Source: PubChem BioAssay
# This is a sample that favours compounds with a hit; in the whole collection about 2.1% have one here.
# CXCR6 inh: inhibitors of human CXCR6 receptor | O00574 | CHO-K1 PathHunter CXCR6 beta-arrestin, luminescence | inhibition, % at 20 µM | 360,000 tested, 0.36% active | AID 602244; in the data active means inhibition above about 34%, passing the limit was not always enough;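 further: antagonist mode with CXCL16 agonist at 10 nM final; 0% = 10 nM CXCL16 with DMSO and 100% = unstimulated wells without agonist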
# APJ ag: agonists of human APJ apelin receptor; P35414; CHO-K1 APJ PathHunter beta-arrestin, luminescence; 0% DMSO wells, 100% apelin; activation, % at 20 µM; 330,000 tested, 0.11% active; AID 2520;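 active means activation more than six SD over the plate average, tested at 20 µM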;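 further: 0% = DMSO alone and 100% = apelin-13 at 10 nM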
#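 system = engineered CHO-K1 APJ arrestin reporter cells | input = 1000 cells per well | timing = overnight seeding, 90 min compound at 25 °C, 1 h detection | measured by = enzyme-fragment complementation luminescence | read-out = beta-arrestin recruitment to APJ as agonist activity, luminescent signal | control set = negative DMSO alone, positive Apelin-13 at 10 nM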
# CCR6 antag: antagonists of human CCR6 receptor. P51684. CHO-K1 CCR6 PathHunter beta-arrestin, luminescence, CCL20-stimulated. inhibition, % at 20 µM. 340,000 tested, 0.49% active. AID 493098;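 active means compounds whose inhibition of the agonist-driven luminescence signal at 20 µM reaches about 50%, limit read from the data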;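 further: cells stimulated with CCL20 at 14 nM final; plate controls were DMSO with CCL20 for no effect and DMSO without agonist for full effect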
# m5-HT2A agonist: activates the mouse 5-HT2A serotonin receptor | 360,000 tested, 0.66% active | AID 624169 | activation, % at 7.6 µM | CHO-K1 mHTR2A beta-arrestin complementation, luminescence; percent of 30 µM serotonin response | P35363;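 active means activation above a run cutoff, the mean activation of all tested compounds plus 3 SD, cut at about 14% in these data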;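 further: 0% = plate median of compound wells and 100% = 30 µM serotonin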
# Target sequence (P35363 whole entry, looked up): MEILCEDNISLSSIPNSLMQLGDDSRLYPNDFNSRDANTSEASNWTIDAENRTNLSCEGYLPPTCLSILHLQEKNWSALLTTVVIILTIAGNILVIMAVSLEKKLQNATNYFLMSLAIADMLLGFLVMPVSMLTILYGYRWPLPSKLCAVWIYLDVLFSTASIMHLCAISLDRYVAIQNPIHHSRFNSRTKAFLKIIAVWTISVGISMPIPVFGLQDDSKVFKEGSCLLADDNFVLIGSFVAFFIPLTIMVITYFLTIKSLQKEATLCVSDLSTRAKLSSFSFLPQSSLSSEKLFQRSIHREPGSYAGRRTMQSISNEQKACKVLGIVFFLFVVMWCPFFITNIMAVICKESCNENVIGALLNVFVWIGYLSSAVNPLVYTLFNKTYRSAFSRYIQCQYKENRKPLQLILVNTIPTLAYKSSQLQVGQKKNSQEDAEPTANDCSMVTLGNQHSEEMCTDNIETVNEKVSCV
# APJ antagonist: APJ receptor antagonism. CHO-K1 APJ beta-arrestin complementation, luminescence. inhibition, % at 20 µM. P35414. AID 2521. 330,000 tested, 0.32% active;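 active means inhibition above about 40% at 20 µM, limit read from the data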;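 further: cells challenged with 10 nM apelin-13 agonist together with compound; plate controls were apelin-13 plus DMSO wells for no effect and DMSO wells lacking apelin-13 for full effect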
# EBI2 block: EBI2 (human) antagonism | 360,000 tested, 0.81% active | EBI2 beta-arrestin recruitment, luminescence, 7a,25-OHC stimulated | inhibition, % at 5 µM; in the data active means inhibition above about 38%;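 further: enzyme fragment complementation signal reports receptor beta-arrestin coupling in cells; 0% = agonist plus DMSO wells and 100% = wells without agonist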
# Starred values were filed as active, the others as inactive; · = no result given.
SMILES,CXCR6 inh,APJ ag,CCR6 antag,m5-HT2A agonist,APJ antagonist,EBI2 block
Cn1c(=O)c(Nc2ccc(O)cc2)c2c3c(cccc31)C(=O)c1ccccc1-2,29.3,-3.4,53.9*,-1.8,10.1,15.2
Cc1ccc(NS(=O)(=O)c2cc([N+](=O)[O-])ccc2NNC(=S)Nc2cccc(Cl)c2)c(C)c1,58.4*,·,81.2*,0.5,·,15.7
CC(=O)N1c2ccc(S(=O)(=O)NCCC(=O)Nc3ccc(C)c(F)c3)cc2CC1C (stereo not drawn),-4.1,-2.7,7.2,0.8,0.5,-8.1
O=C(NC1CCCCCC1)C1CCCN(S(=O)(=O)c2cnc[nH]2)C1 (stereo not drawn),-0.7,-1.5,1.9,23.6*,-6.8,-4.9
O=C(CCc1ccccc1)NNC(=S)NC(=O)c1ccccc1,25.7,-2.8,69.1*,2.3,24.3,-3.1
CCOC(=O)C1CCN(C(=O)COc2ccc(C(=O)c3ccccc3)cc2)CC1,3.2,-4.4,4.2,1.4,2.9,-13.6
Nc1c(S(=O)(=O)c2cccs2)c2nc3ccccc3nc2n1/N=C/c1cccc(O)c1,10.8,4.5,-5.6,-1.1,-3.1,57.9*
O=C(/C=C/Sc1ccc(C(F)(F)F)cn1)c1ccccc1,-12.9,1.2,2.2,2.2,32.4,6.1
CCOc1ccc(N=C/C=C/c2ccccc2)c(O)c1,-5.2,6.5,52.3*,1.2,-12.2,-9.3
O=C(/C=C/c1ccc(Br)cc1)c1ccc(NC2=NCCCS2)cc1,4.8,-5.9,20.7,-9.0,7.8,78.2*
CC(C)(C)c1ccc(CN2N=Nc3ccccc3S2(=O)=O)cc1,49.1*,8.9,63.5*,0.8,32.7,7.1
O=C1c2ccccc2-c2onc3ccc(Oc4ccccc4)c1c23,40.7*,16.4,42.1,0.8,-6.1,-17.4
OC(COc1c(Cl)cc(Cl)cc1Cl)CN1CCCCC1 (stereo not drawn),-0.3,-6.4,69.3*,-6.9,9.0,-3.8
Cc1ccc(C)c(NC(=O)CCN2CCN(C)CC2)c1,-21.8,-1.0,-5.4,5.1,-8.0,-5.3
O=C(Nc1nnc([C@@H]2C[C@H](O)[C@@H](CO)O2)s1)c1cccc(Cl)c1,-5.9,·,·,2.5,·,0.8
CCC(c1nnnn1-c1ccc2c(c1)OCCO2)N1CCN(c2ccc(F)cc2)CC1 (stereo not drawn),0.0,·,·,-1.3,·,15.9
CCN(c1ccccc1)S(=O)(=O)c1ccc(OC)c(NC(=O)CCc2nc3ccccc3c(=O)[nH]2)c1,-1.9,11.9,17.1,-6.3,11.1,11.8
O=C(NCCOc1ccc(F)cc1)C1CCC(=O)N(CC2CCCCC2)C1 (stereo not drawn),11.0,-3.8,8.4,-4.5,-26.2,19.4
O=C(CSc1nc(-c2ccco2)cc(C(F)(F)F)n1)NCCCn1ccnc1,48.3*,-2.3,-5.3,7.4,-6.1,-4.3
O=C(CCCN1C(=O)/C(=C/c2ccccc2Cl)SC1=S)NNC(=O)c1ccccc1,10.9,-3.8,15.8,-3.1,14.1,41.6*
C=CCCC(=O)N1C[C@H]2CON(C)[C@H]2C[C@H]1c1ccc(N2CCCCC2)cc1,4.7,·,·,2.9,·,-8.8
COC(=O)c1ccc(NC(=O)C2CCCN(S(=O)(=O)c3cnc[nH]3)C2)cc1 (stereo not drawn),0.9,-0.6,-1.2,17.4*,-15.9,-2.7
O=C(COc1ccc(Br)cc1Cl)N1CCN(c2ncccn2)CC1,-4.5,-2.8,5.5,-4.8,6.8,0.0
COc1cccc(CC(NC(C)=O)C(=O)NC2CCN(C(=O)c3ccncc3)CC2)c1OC (stereo not drawn),7.6,0.0,8.5,-9.6,-5.7,-0.7
O=C(Nc1ccc(Nc2ccccc2)cc1)c1ccc(Cl)cc1,-0.6,0.1,-0.3,-1.5,2.2,4.2
SMILES,CXCR6 inh,APJ ag,CCR6 antag,m5-HT2A agonist,APJ antagonist,EBI2 block
O=C(Nc1ccc(NC(=S)NC(=O)c2ccccc2Cl)cc1)c1cccc(Cl)c1,2.3,-2.2,34.5,-1.6,8.6,3.5
Cc1cc(C)c2c(=O)n(CC(=O)NCCCN3CCN(c4ccccc4F)CC3)sc2n1,·,4.5,99.8*,·,-12.4,·
O=c1c2c([N+](=O)[O-])cc([N+](=O)[O-])cc2sn1-c1ccc(Br)cc1,22.4,0.0,50.1*,-1.3,-51.3,78.1*
Cc1n[nH]c(C)c1Sc1ccccc1N=Cc1cc(Cl)cc([N+](=O)[O-])c1O,54.8*,-1.7,44.5,7.6,22.8,13.6
Oc1ccc(C(=Nc2ccccc2)c2ccccc2)c(O)c1,-1.3,·,10.1,-2.5,·,9.6
Cc1ccc(C)c(CC(=O)N2CCCCC2c2cc(C(=O)Nc3ccc(F)c(Cl)c3)no2)c1 (stereo not drawn),10.2,·,·,-3.9,·,13.3
O=C(N/N=C1\C/C(=N\NC(=O)c2ccncc2)c2ccccc21)c1ccncc1,29.9,4.5,55.6*,-3.5,-18.1,-3.2
Cc1ccc(NC(=O)c2cc(S(=O)(=O)N3CCc4ccccc43)cn2C)cc1,-2.1,-0.4,-5.8,2.5,-27.0,22.4
CN(C)S(=O)(=O)c1ccc(C(=O)NCCSc2ccccc2)cc1,-11.2,-2.3,23.3,-0.8,18.0,8.5
CC(=O)Nc1cccc(-c2csc(C(O)c3ccc(F)c(F)c3)n2)c1 (stereo not drawn),1.1,·,·,2.1,·,-2.8
CC(=O)Nc1cccc(C(=O)/C=C/c2ccc(N(C)C)cc2)c1,-9.3,2.2,5.2,-1.7,-14.9,43.5*
CCOC(=O)c1nnn(-c2nonc2N)c1CN1CCCCCC1,3.1,-2.9,104.2*,1.3,-7.0,-7.5
Cc1cccc(C)c1OCc1cc(C(=O)N(Cc2nccn2C)C(C)C)no1,2.7,-0.4,2.7,-0.2,-4.9,-2.4
COC(=O)CSc1nc(N)c2c3c(sc2n1)C(c1ccccc1)SC(c1ccccc1)C3 (stereo not drawn),6.3,5.3,6.8,2.9,-32.1,55.4*
O=C(NCCO)c1nc(NCCO)c2ccccc2n1,-4.3,-2.9,9.9,2.6,3.5,-12.0
C#CCOCCOCCOCCNc1nc(N2CCN(C(=O)CCCCCCCCCCNC(=O)[C@H]([C@@H](C)CC)n3cc(CCCCCN)nn3)CC2)nc(N2CCN(C(=O)CCCCCCCCCCNC(=O)[C@@H]([C@H](C)CC)n3cc(CCCCCN)nn3)CC2)n1,·,54.6*,·,·,21.6,·
Cc1cc(C)cc(-n2c(SCC(=O)NCc3ccc4c(c3)OCO4)nc3ccccc3c2=O)c1,10.5,-3.1,11.6,1.2,7.8,14.4
CCOC(=O)c1c(N)sc(-c2ccccc2)c1C,11.7,-4.6,59.4*,-3.0,1.6,6.5
CCC(=O)OCOc1ccc(/C=C2/CCC(CN(C)C)C2=O)cc1 (stereo not drawn),82.0*,·,89.9*,2.5,·,19.0
COc1ccc(OC)c(NC(=O)CSc2nc3[nH]c(=O)cc(O)c3s2)c1,-1.9,-3.8,1.1,-2.1,-20.2,7.3
Cc1cccc(C2(c3cccc(C)c3)CC2C(=O)Nc2ccc([N+](=O)[O-])cc2O)c1 (stereo not drawn),13.5,0.4,57.9*,-4.5,-24.1,19.9
CCOC(=O)c1c(SCCN2CCCC2)n(-c2ccccc2)c(=S)n(-c2ccccc2)c1=O,88.0*,·,104.7*,-0.6,·,25.7
O=c1[nH]cc(S(=O)(=O)N2CCN(c3ccc(F)cc3)CC2)c(=O)[nH]1,-1.1,·,·,-3.3,·,-20.3
Cc1ccc(SCc2ccc(C(=O)N3CCCC3)cc2)cc1,-10.9,-1.0,17.2,-4.0,9.7,2.6
O=C1CSC(=S)N1/N=C/C=C/c1ccccc1,45.7*,-1.8,34.4,-1.2,2.0,-6.5
